In ChEMBL document CHEMBL3612030 (Eur J Med Chem, 2015):
Activity calls are given as the source filed them. No cut-off for these calls is given here.

Assays:
[1] = target: T1, Polyunsaturated fatty acid 5-lipoxygenase (Homo sapiens, UniProt P09917); experiment: Inhibition of human 5-LOX expressed in Escherichia coli Bl21 (DE3) assessed as reduction in LTB4 and 5-H(P)ETE) formation pre-incubated for 10 mins before arachidonic acid substrate addition by RP-HPLC method
T1 sequence (P09917 whole entry): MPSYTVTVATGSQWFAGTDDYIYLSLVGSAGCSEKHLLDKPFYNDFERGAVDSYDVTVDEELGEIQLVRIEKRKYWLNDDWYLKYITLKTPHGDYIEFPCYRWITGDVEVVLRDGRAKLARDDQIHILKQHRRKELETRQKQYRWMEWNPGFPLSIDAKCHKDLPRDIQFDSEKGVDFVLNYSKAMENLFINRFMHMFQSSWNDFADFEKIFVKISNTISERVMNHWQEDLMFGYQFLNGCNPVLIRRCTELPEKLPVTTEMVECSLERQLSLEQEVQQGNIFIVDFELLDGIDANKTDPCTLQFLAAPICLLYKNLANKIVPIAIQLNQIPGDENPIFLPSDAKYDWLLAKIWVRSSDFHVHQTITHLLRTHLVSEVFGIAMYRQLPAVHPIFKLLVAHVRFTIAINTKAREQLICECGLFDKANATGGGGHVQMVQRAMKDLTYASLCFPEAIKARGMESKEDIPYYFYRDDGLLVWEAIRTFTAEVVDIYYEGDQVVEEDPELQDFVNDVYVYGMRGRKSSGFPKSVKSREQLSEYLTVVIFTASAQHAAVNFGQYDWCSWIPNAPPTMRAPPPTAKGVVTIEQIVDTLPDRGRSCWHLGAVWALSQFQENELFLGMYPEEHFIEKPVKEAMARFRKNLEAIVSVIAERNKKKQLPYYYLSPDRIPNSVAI
Summary of the method: (§1)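 Human 5-LO expressed from pT3-5LO in E. coli BL21(DE3) and semi-purified on ATP-agarose. Diluted in PBS with 1 mM EDTA and 1 mM ATP, pre-incubated with compound 10 min at 4 °C, then warmed 30 s at 37 °C. Reaction started with 2 mM CaCl2 plus 20 µM arachidonic acid, run 10 min at 37 °C and stopped with ice-cold methanol. All-trans LTB4 isomers and 5-H(P)ETE measured by RP-HPLC. 3–4 independent experiments.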

[2] = target: T1, Polyunsaturated fatty acid 5-lipoxygenase; experiment: Inhibition of 5-LOX in human neutrophils assessed as reduction in LTB4 and 5-H(P)ETE) formation pre-incubated for 15 mins before A23187 and arachidonic acid substrate addition by RP-HPLC method
Summary of the method: (§2)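 Freshly isolated neutrophils (1 × 10^7/mL) pre-incubated with compound for 15 min at 37 °C. LTB4, its all-trans isomers and 5-H(P)ETE extracted and quantified by HPLC; cysteinyl-LTs and LTB4 oxidation products not measured. Mean ± S.E.M. of 3–4 independent experiments.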

U-937 = experiment: Cytotoxicity against human U937 cells assessed as reduction in viability incubated for 24 hrs by MTT assay; format: cell-based; settings: U-937, 24 h
Summary of the method: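 U937 cells grown in RPMI 1640 with 10% FBS, […] and penicillin/streptomycin at 37 °C under 5% CO2. Seeded at 1 × 10^6/mL and exposed to 3 concentrations for 24 h. MTT added at one-tenth culture volume for 4 h, then acidic isopropanol. Read at 570 nm minus 630-690 nm background. Untreated cells (RPMI + DMSO) = 100% viability. EC50 = concentration halving MTT reduction. 3–4 independent experiments, mean ± S.E.M.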

[3] = target: T2, Polyunsaturated fatty acid 5-lipoxygenase (Homo sapiens) (UniProt P09917); experiment: Inhibition of human 5-LOX expressed in HEK293 cells without FLAP expression assessed as reduction in LTB4 and 5-H(P)ETE) formation at 1 uM pre-incubated for 10 mins before arachidonic acid substrate addition by RP-HPLC method; format: cell-based
T2 sequence (whole entry): T1 sequence (P09917 whole entry)
Summary of the method: (§3)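 Stably transfected HEK 293 cells expressing 5-LO alone or 5-LO plus FLAP, 1 × 10^6 cells in 1 mL PBS with 0.1% glucose and 1 mM CaCl2. Pre-incubated with compound 10 min at 37 °C, then stimulated with 2.5 µM A23187 plus 2 µM arachidonic acid for 10 min at 37 °C. Stopped with methanol; all-trans LTB4 isomers and 5-H(P)ETE extracted and measured by HPLC.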

[4] = target: T2, Polyunsaturated fatty acid 5-lipoxygenase (Homo sapiens); experiment: Inhibition of 5-LOX in human neutrophils assessed as remaining enzyme activity by measuring LTB4 and 5-H(P)ETE) formation at 10 uM pre-incubated for 15 mins before A23187 and arachidonic acid substrate addition by RP-HPLC method
Summary of the method: as §2, with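 “°C. Stimulated with 2.5 µM A23187 plus 20 µM arachidonic acid for 10 min at 37 °C, then stopped with methanol.” for “°C.”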

[5] = target: T2, Polyunsaturated fatty acid 5-lipoxygenase (Homo sapiens); experiment: Inhibition of human 5-LOX expressed in Escherichia coli Bl21 (DE3) assessed as remaining enzyme activity by measuring LTB4 and 5-H(P)ETE) formation at 10 uM pre-incubated for 10 mins before arachidonic acid substrate addition by RP-HPLC method; summary of the method: as §1
[6] = target: T2, Polyunsaturated fatty acid 5-lipoxygenase (Homo sapiens); experiment: Inhibition of human 5-LOX expressed in HEK293 cells co-expressing FLAP assessed as reduction in LTB4 and 5-H(P)ETE) formation at 1 uM pre-incubated for 10 mins before arachidonic acid substrate addition by RP-HPLC method; format: cell-based; summary of the method: as §3

SMILES	IC50 [1] [µM]	IC50 [2] [µM]	EC50 (U-937) [µM]	inhibition [3]	Activity [4] [%]	Activity [5] [%]	inhibition [6]
CC(=O)Oc1ccc(/C=C/C(=O)OCCCCc2cn(CCCO)nn2)cc1OC(C)=O	7.6	6.1	–	–	–	–	–
C#CCCOC(=O)/C=C/c1ccc(OC(C)=O)c(OC(C)=O)c1	> 10	1.8	9.8	Active	–	–	–
O=C(/C=C/c1ccc(F)c(F)c1)OCCc1cn(CCCO)nn1	> 10	> 10	5.1	–	101	90.3	–
C#CCCCCCOC(=O)/C=C/c1ccc(OC(C)=O)c(OC(C)=O)c1	> 10	0.47	–	–	–	–	–
CC(=O)Oc1ccc(/C=C/C(=O)OCCCCCCCCc2cn(CCCO)nn2)cc1OC(C)=O	3.2	0.2	10.2	–	–	–	–
C#CCCNC(=O)/C=C/c1ccc(OC(C)=O)c(OC(C)=O)c1	> 10	8.23	–	–	–	–	–
C#CCCOC(=O)/C=C/c1ccc(F)c(F)c1	> 10	> 10	–	–	88.2	52.6	–
C#CCCCCOC(=O)/C=C/c1ccc(OC(C)=O)c(OC(C)=O)c1	> 10	0.92	–	–	–	–	–
CC(=O)Oc1ccc(/C=C/C(=O)NCCc2cn(CCCO)nn2)cc1OC(C)=O	> 10	> 10	10.3	–	104	53.6	–
CC(=O)Oc1ccc(/C=C/C(=O)OCCCn2cc(CCO)nn2)cc1OC(C)=O	7.6	> 10	–	–	–	–	–
O=C(O)/C=C/c1ccc(O)c(O)c1 [CAFFEIC ACID]	–	–	9.9	–	–	–	–
CC(=O)Oc1c(C)c(C)c2c(c1C)CCC(C)(C(=O)OCCCN=[N+]=[N-])O2 (configuration not stated)	> 10	2.6	–	–	–	–	–
CC(=O)Oc1ccc(/C=C/C(=O)OCCCn2cc(CCOC(=O)/C=C/c3ccc(OC(C)=O)c(OC(C)=O)c3)nn2)cc1OC(C)=O	> 10	0.6	9.6	Active	–	–	Active
C#CCCCCCCCCOC(=O)/C=C/c1ccc(OC(C)=O)c(OC(C)=O)c1	> 10	0.18	–	–	–	–	–
CC(=O)Oc1ccc(/C=C/C(=O)O)cc1OC(C)=O	> 10	> 10	–	–	84.7	90.3	–
CC(=O)Oc1ccc(/C=C/C(=O)OCCc2cn(CCCOC(=O)C3(C)CCc4c(C)c(OC(C)=O)c(C)c(C)c4O3)nn2)cc1OC(C)=O (configuration not stated)	> 10	0.16	10.1	Active	–	–	Active
CC(=O)Oc1ccc(/C=C/C(=O)OCCCN=[N+]=[N-])cc1OC(C)=O	> 10	1.3	–	–	–	–	–
